According to ChEMBL document CHEMBL1147907, “Structure-based discovery of new small molecule inhibitors of low molecular weight protein tyrosine phosphatase” (Eur J Med Chem, 2007):
Calls of active or inactive are those of the source. The rule behind the calls is not given here.

Molecular target: T1, Low molecular weight phosphotyrosine protein phosphatase (Bos taurus) (UniProt P11064)
T1 sequence (whole entry): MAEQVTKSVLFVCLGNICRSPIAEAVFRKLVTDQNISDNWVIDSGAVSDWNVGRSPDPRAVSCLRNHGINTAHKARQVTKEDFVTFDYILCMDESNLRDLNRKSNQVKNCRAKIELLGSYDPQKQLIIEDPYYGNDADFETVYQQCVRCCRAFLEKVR
Test: (§1) Inhibition of bovine low molecular weight PTP expressed in Escherichia coli […] cells
Procedure, shortened: (§2)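 Enzyme held at 10 nM; p-nitrophenyl phosphate substrate at five final concentrations (0.4, 0.8, 1.2, 1.6, 2.0 mM) against four to five inhibitor concentrations; inhibitors kept as 100 mM DMSO stocks. Run at 37 °C in 40 mM sodium acetate pH 5.0, 150 mM NaCl, 1 mM TCEP. p-Nitrophenolate release read at 405 nm; competitive Ki derived.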

SMILES	Activity
O=C(O)c1ccc(C2(c3ccc(C(=O)O)cc3)OC(=O)c3ccccc32)cc1	inactive
O=C(O)C1CC(=O)N(C2CCCCCC2)C1 (centres undefined)	inactive
Cc1ccc2nc(-c3cccnc3)cc(C(=O)Nc3ccc(CC(=O)O)cc3)c2c1	inactive
Cc1cc[n+](CCCS(=O)(=O)O)c2ccccc12	inactive
O=C(O)CC(O)c1nc2ccccc2[nH]1 (centres undefined)	inactive
Cc1ccc(N2C(=O)CC(N3CCC(C(=O)O)CC3)C2=O)cc1 (centres undefined)	inactive
O=C(O)c1ccc2c(c1)C1C=CCC1C(C(=O)O)N2 (centres undefined)	inactive
O=C(O)C1CCN(S(=O)(=O)c2cccc3nsnc23)CC1	inactive
O=C(O)C1CSC(c2cc(Br)ccc2O)N1 (centres undefined)	inactive
CCCOc1ccc(N2C(=O)CC(N3CCC(C(=O)O)CC3)C2=O)cc1 (centres undefined)	inactive
O=C(O)COc1ccc2c(c1)C(=O)CC1(CCCCC1)O2	inactive
CS(=O)(=O)N1CCN(C2=C(Cl)C(=O)c3ccccc3C2=O)CC1	inactive
O=[N+]([O-])c1ccc(C2=Nn3c(nnc3-c3ccccc3)SC2)cc1	inactive
CS(=O)(=O)N1CCCC(C(=O)NCc2ccccc2Cl)C1 (centres undefined)	inactive
O=C(O)C1CCC(CNCc2ccncc2)CC1 (centres undefined)	inactive
COc1ccc(CN2CCN(S(C)(=O)=O)CC2)cc1OC	inactive
Cc1cc(C(=S)N2CCOCC2)c(C)n1-c1ccc(C(=O)O)cc1	inactive
O=C(O)c1ccc2c(c1)c1c3n2CCNC3CCC1 (centres undefined)	inactive

Molecular target: T2, Low molecular weight phosphotyrosine protein phosphatase (Bos taurus, UniProt P11064)
T2 sequence (P11064 whole entry): T1 sequence (whole entry)
Test: as §1
Procedure, shortened: as §2

SMILES	Ki [µM]
O=C(O)c1ccc2c(c1)C1C=CCC1C(c1ccccc1)N2 (centres undefined)	> 1000
O=C(O)c1ccc2[nH]c3c(c2c1)CCCC3	> 1000
O=C(O)c1ccc2[nH]c3c(c2c1)CSCC3	240
O=C(O)Cc1ccc2c(c1)[nH]c1ccc(Br)cc12	60
O=C1N=C(Cc2cccn2-c2ccc(C(=O)O)cc2)C(=O)N1	11
O=C(O)c1ccc2c(c1)C1C=CCC1C(c1ccccc1C(F)(F)F)N2 (centres undefined)	50
O=C(O)c1ccc(-n2nc(C(F)(F)F)c3c2CCCC3)cc1	> 1000
O=C(O)CCC(=O)N1CCc2cc(S(=O)(=O)NCc3cccs3)ccc21	> 1000
O=C(O)c1ccc2c(c1)C1C=CCC1C(c1cccnc1)N2 (centres undefined)	> 1000
CCn1c2c(c3cc(C(=O)O)ccc31)CCCC2=O	610
O=C(O)c1ccc(C2Nc3c(F)cc(F)cc3C3C=CCC32)cc1 (centres undefined)	910
CCn1c2ccc(CC(=O)O)cc2c2cc(CC(=O)O)ccc21	170
O=C(O)c1ccc2c(c1)C1C=CCC1C(c1cccc(Br)c1)N2 (centres undefined)	9
O=C(O)Cc1ccc(C2C(=O)C3SC=CC3NC2=S)cc1 (centres undefined)	880
Cn1c(=O)oc2cc(S(=O)(=O)N3CCC(C(=O)O)CC3)ccc21	> 1000
O=C(O)CCC(=O)N1N=C(c2ccccc2)CC1c1ccccc1F (centres undefined)	> 1000
